Compound activity (PubChem BioAssay)
FXIIa inh 1536 – inhibitors of human coagulation factor XIIa | P00748 | purified FXIIa, Boc-QGR-AMC fluorogenic substrate, 2 h | inhibition, % at 5 µM | 0.3% of 220,000 active | AID 800; in the data active = inhibition above about 40%
KLK5 inh – blocks human kallikrein 5 protease activity; 0.59% of 210,000 active; recombinant hK5, fluorogenic AMC substrate cleavage; Q9Y337; inhibition, % at 5 µM; AID 873;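 active = inhibition of 40% or more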
Thrombin inh – thrombin (human) inhibition; alpha-thrombin, Boc-VPR-AMC fluorogenic substrate cleavage; inhibition, % at 5 µM; P00734; 0.26% of 220,000 active;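 active = inhibition at or above 40%; inactive = inhibition below 40%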
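Material: human alpha-thrombin protein; Also added: Boc-VPR-AMC substrate, 15 µM final; Timing: enzyme reaction carried out at room temperature; Signal: fluorescence, ex 355 nm, em 460 nm; Measure: % inhibition of thrombin; Controls: enzyme without compound as high, wells lacking enzyme as low.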
Furin inhibitor – blocks human furin protease activity. P09958. purified furin, fluorogenic substrate cleavage. inhibition, % at 20 µM or 30 µM. 0.061% of 220,000 active. AID 463115; in the data active = inhibition above about 25%
FXIa inh 1536 – inhibitors of human coagulation factor XIa. purified FXIa, Boc-Glu-Ala-Arg-AMC fluorogenic substrate. inhibition, % at 5 µM. 0.14% of 220,000 active;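 active = inhibition of at least 40%; inactive = inhibition below 40%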;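 note: fluorescence of freed AMC excited at 355 nm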
Target sequence (P03951 19-387 limits assumed): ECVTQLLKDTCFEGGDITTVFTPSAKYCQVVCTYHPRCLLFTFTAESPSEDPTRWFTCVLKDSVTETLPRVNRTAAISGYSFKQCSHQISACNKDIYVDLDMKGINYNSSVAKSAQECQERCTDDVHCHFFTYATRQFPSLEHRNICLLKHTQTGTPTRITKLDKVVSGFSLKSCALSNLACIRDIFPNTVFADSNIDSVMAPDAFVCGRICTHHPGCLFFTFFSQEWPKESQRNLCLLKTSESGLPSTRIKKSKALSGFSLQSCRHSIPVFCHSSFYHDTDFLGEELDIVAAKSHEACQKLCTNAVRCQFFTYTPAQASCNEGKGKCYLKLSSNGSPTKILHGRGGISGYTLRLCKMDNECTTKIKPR
Target sequence (P03951 388-625 limits assumed): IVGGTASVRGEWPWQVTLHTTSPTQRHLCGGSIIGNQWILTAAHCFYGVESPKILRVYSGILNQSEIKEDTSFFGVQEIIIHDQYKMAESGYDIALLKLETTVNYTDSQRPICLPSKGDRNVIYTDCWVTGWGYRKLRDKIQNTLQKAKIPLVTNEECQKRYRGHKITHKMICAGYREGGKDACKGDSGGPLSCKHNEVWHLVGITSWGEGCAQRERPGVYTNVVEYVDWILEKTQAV
Hits are given with their value; . = inactive; / = not tested or not shown. The list is not random: actives were taken first. Their share in the collection is about 1.1%.

SMILES | FXIIa inh 1536 | KLK5 inh | Thrombin inh | Furin inhibitor | FXIa inh 1536
CC1CN(c2nnnn2-c2ccccc2)CC(C)O1 (stereo not drawn) | . | 66.6 | . | . | .
Cc1ccc(SCCCCN2C(=O)NC(C)(C)C2=O)cc1 | . | . | . | 33 | .
Cc1c(C(=O)N(Cc2ccccc2)Cc2cccs2)cnn1-c1ccc(Cl)cc1 | 107.3 | 43.8 | . | . | .
Cn1c(C(=O)N2CCCCCC2)cc2c(=O)n(C)c3ccccc3c21 | . | . | . | . | .
CCn1cc(C(=O)NCc2ccc(Cl)cc2)c(=O)c2cc(S(=O)(=O)N3CCOCC3)ccc21 | . | . | 56.0 | . | .
Cc1ccccc1CN1CCc2c(OCC(=O)N3CCCc4ccccc43)cccc2C1=O | . | 53 | . | . | .
CCN(CC)C(=O)c1sc(NC(=O)Cc2ccccc2)c(C#N)c1C | . | 40.8 | . | . | .
Cc1cccc(C)c1NC(=O)COC(=O)c1ccc([N+](=O)[O-])o1 | . | . | . | . | .
Cc1ccc(Nc2nc(-c3sc(NC(=O)c4ccco4)nc3C)cs2)cc1 | . | 53.5 | . | . | .
Cc1[nH]c2ccccc2c1C(=O)COC(=O)Cn1cnc2ccccc21 | . | . | . | . | .
CC(C)(C)NC(=O)C1N(c2cccnc2)C(=O)C2C(C(=O)Nc3ccccc3F)C3(C)C=CC21O3 (stereo not drawn) | . | . | . | . | .
CCOC(=O)C(=O)Nc1ccc(S(=O)(=O)Nc2ncccn2)cc1 | . | . | . | . | .
COc1ccc(-c2cc(-c3nnc(COC(=O)CC4CC5CCC4C5)o3)c3ccccc3n2)cc1OC (stereo not drawn) | 42.4 | . | . | . | .
CCOCC(=O)Nc1ccc(S(=O)(=O)Nc2ncccn2)cc1 | 53 | . | . | . | .
O=C(CCCN1C(=O)c2cccc3cccc(c23)C1=O)NCc1cccnc1 | 49.1 | . | . | . | .
Oc1c(Cl)cc(Cl)cc1/C=C/c1ccc2cccc(O)c2n1 | / | . | . | . | .
C=CCc1cccc(/C=N/NC(=O)CNc2ccccc2)c1O | . | . | 46.2 | . | .
COc1cccc(/C=C/C(=O)OCC(=O)NCC2CCCO2)c1OC (stereo not drawn) | . | . | . | . | .
CCCC(C)NC1=NCCCCC1 (stereo not drawn) | . | 55.8 | . | . | .
CN(C)N=Nc1ccc(S(N)(=O)=O)cc1 | . | . | . | . | .
COc1ccccc1NC(=O)C1=C(C)Nc2ncnn2C1c1cccs1 (stereo not drawn) | . | . | . | . | .
Cc1nc(-c2ccc([N+](=O)[O-])cc2)sc1C(=O)O | . | / | . | . | .
COCCn1c(C)cc(C(=O)COC(=O)c2ccc[nH]c2=O)c1C | . | . | . | . | .
CCOc1ccccc1/C=C(\NC(=O)c1ccccc1)C(=O)NCCC(=O)O | . | . | . | . | .
CCOc1cc(/C=N/Nc2nc(Nc3ccccc3)nc(N3CCCCC3)n2)ccc1OCC(=O)O | . | 44.7 | . | . | .
SMILES | FXIIa inh 1536 | KLK5 inh | Thrombin inh | Furin inhibitor | FXIa inh 1536
COCCNCC(=O)Nc1nc(C)cs1 | 102 | . | . | . | 46
O=C(COc1ccc(Cl)cc1Cl)Nc1nc2n(n1)C(c1ccccc1)CC(=O)N2 (stereo not drawn) | . | 57.6 | . | . | .
Cc1cc(C)n(-c2nnc(C)n2NS(=O)(=O)c2ccc(F)cc2)n1 | 71.5 | . | . | . | .
COC(=O)c1ccc(NC(=O)C(=O)N2CCN(C(=S)NCCc3ccccc3)CC2)cc1 | . | . | . | . | .
O=C(Nc1ccc(-c2nc3ccccc3[nH]2)cc1)c1cccc(N2C(=O)CCC2=O)c1 | . | . | . | . | .
O=C(CNC(=S)N(Cc1ccccc1)Cc1ccccc1F)NCCc1ccc(Cl)cc1 | . | . | / | . | .
CCCCNCC#CCOc1cc(C)ccc1C(C)C | . | . | . | . | .
O=S(=O)(c1ccc(S(=O)(=O)N2CCCC2)cc1)N1CCCCCC1 | 44.4 | . | . | . | .
CC(C)C(NS(=O)(=O)c1ccccc1)C(=O)OCc1cc([N+](=O)[O-])cc2c1OCOC2 (stereo not drawn) | . | . | 48.2 | . | .
CCOC(=O)c1sc(N(C)C(C)=O)nc1C | 42 | . | . | . | .
Cc1ccc(S(=O)(=O)NC(=O)N2CCC(C)CC2)cc1 | . | . | 50.1 | . | .
Cc1cnc(NC(=O)Cc2c[nH]c3ccccc23)s1 | . | . | . | . | .
CCc1ccc(Nc2ncc3c(n2)CC(C)(C)CC3=O)cc1 | . | . | . | . | .
Cc1oc(C(C)(C)C)c(CN2CCOCC2)c1C(=O)O | . | . | . | . | .
CO/N=C/c1ccc(Sc2ccccc2N)c([N+](=O)[O-])c1 | 44.5 | . | . | . | .
CCCCOC(=O)c1ccc(NC(=O)C(=O)NCc2ccco2)cc1 | 99 | . | . | . | .
O=C(NCCOC(=O)C1COc2ccccc2O1)C1COc2ccccc2O1 (stereo not drawn) | . | 46 | . | . | .
Cc1ccc(CNC(=O)c2ccc(Cn3nc(C)c(Cl)c3C)o2)cc1 | . | . | . | . | .
CCOc1ccc(CCNC(=O)CSc2cc(=O)n(CC)c3ccccc23)cc1OCC | . | . | . | . | .
Cc1cc(=O)[nH]c2c1c(C)nn2C1CCCCC1 | . | . | . | . | .
Cc1cccc(OCC(=O)N/N=C/c2ccccc2C(=O)O)c1 | . | 42 | . | . | 43
COc1ccc(-c2cn3cccc(C)c3n2)cc1F | . | 41 | . | . | .
CNC(=S)N1CCN=C1Nc1nc(C)cc(C)n1 | . | . | . | . | .
O=C(NC(Cc1c[nH]c2ccccc12)c1nnc2n1CCCCC2)c1ccc(Cl)cc1 (stereo not drawn) | . | 47.6 | . | . | .
O=C1C(C=NCCN2CCOCC2)=C(O)c2ccccc21 | . | . | . | . | .
SMILES | FXIIa inh 1536 | KLK5 inh | Thrombin inh | Furin inhibitor | FXIa inh 1536
Cc1oc(-c2ccc(-c3ccccc3)cc2)nc1CN1CCN(CC(=O)N(C)C)CC1 | . | . | . | . | .
CC1=Nc2ccc(C)cc2/C1=C/c1c(N)n2c(S(=O)(=O)C(C)C)nsc2nc1=O | . | . | . | . | .
CCOc1ccc(-c2nnc(N(CC)C(=O)C3CCC3)s2)cc1 | . | . | . | . | .
COc1cc(NC(=O)c2cccs2)c(OC)cc1NC(=O)CCC(=O)Nc1ccc2ncccc2c1 | . | 53.8 | . | . | .
Cc1ccc(NC(=O)c2ccc(OC(=O)COc3ccc(Cl)cc3C)cc2)cc1 | . | . | . | . | .
COc1ccc(-c2noc(CCC(=O)NCc3cc(Br)ccc3OC)n2)cc1 | . | . | . | . | .
Cc1ccccc1NC(=O)OCc1cccnc1Oc1ccc(Cl)cc1 | . | . | . | . | .
C/C(=N\NC(=O)c1cccnc1)c1ccc(OC2OCCOC2Oc2ccc(/C(C)=N/NC(=O)c3cccnc3)cc2)cc1 (stereo not drawn) | . | . | . | . | .
O=C(NCc1csc(-c2ccccc2)n1)c1cc(F)cc2c1OCOC2 | . | . | . | . | .
CCCc1cc(-n2ccnc2)n2c(nc3ccccc32)c1C#N | . | . | . | . | .
COC(=O)C1=C(C(=O)OC)[C@@H]2N(C)c3ccccc3[C@@]23C[C@@H](C(=O)OC)N(C(=O)c2cc(C)oc2C)C3=N1 | . | . | . | . | .
